Assay results published in the array DNA melting data of Ke et al. (doi:10.1101/2024.01.08.574731).

Legend:
[1] = folding enthalpy; higher = less favourable; fluorescence melt of hairpins on a sequencing array, two-state fit; conditions: sodium 0.088 M
How it was run: (§1)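 Cy3 fluorescence of library hairpins on a sequenced MiSeq flow cell, with annealed Cy3 and quencher oligos, was imaged in 50 mM Na-HEPES pH 8.0, 25 mM NaCl in 2.5 °C steps up to 60 °C. Signals were normalised to pre-quench Cy3 and to control variants. Melting temperature and folding enthalpy came from bootstrapped two-state fits, inverse-variance combined over four replicates. Fitted temperatures were raised by 9.35 °C to match UV melts.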

[2] = melting temperature; fluorescence melt of hairpins on a sequencing array, two-state fit, raised by 9.35 °C to match UV melts; conditions: sodium 0.088 M
How it was run: as §1

Sequence | folding enthalpy [1] | Tm [2]
GTAGCCCGAAAGGGGTAC (((.(((....))).))) | -32 kcal/mol | 68.5 °C
GAGCGGGGAAACCCGCCC (.(((((....))))).) | -8.26 kcal/mol | 45.1 °C
GATCAGAAGCTGATC ((((((...)))))) | -33 kcal/mol | 48 °C
GATCAAAGCGTTGATC ((((((....)))))) | -31.6 kcal/mol | 43.7 °C
GTGTATCGAAAGATGCAC (((.(((....))).))) | -41.9 kcal/mol | 53.6 °C
GGGCTTGGAAACGAGCCC (((((.(....).))))) | -51.4 kcal/mol | 59.2 °C
GATCACCGGGGTGATC ((((((....)))))) | -46.5 kcal/mol | 62.7 °C
GTTGAGGCGAAAGCCAAC (((..(((....)))))) | -14.6 kcal/mol | 40.7 °C
GCAACCCCGAAAGGGTGC (((..(((....)))))) | -19.2 kcal/mol | 55.8 °C
GTATATGGAAACGTATAC (((((.(....).))))) | -24.4 kcal/mol | 35.2 °C
GTAACCGAAAGGTAATAC ((((((....)))..))) | -11.9 kcal/mol | 23.8 °C
CGTTCCGGAAACGGTACG (((.(((....))).))) | -31.5 kcal/mol | 50 °C
GATGCACGAAAGTGGATC (((.(((....))).))) | -37.5 kcal/mol | 54.9 °C
GCTATTGGAAACGATAGC (((((.(....).))))) | -32.4 kcal/mol | 44.8 °C
GCACCCGAAAGGGTATGC ((((((....)))..))) | -13.9 kcal/mol | 48.3 °C
GTATGCGGAAACGTATGC (.((.((....)).)).) | -18 kcal/mol | 32.2 °C
GTCGGTGGAAACACCGGC (.(((((....))))).) | -23.8 kcal/mol | 63.2 °C
GACCGGCGAAAGCCCGTC (((.(((....))).))) | -16.9 kcal/mol | 50.8 °C
GTATCTCCGAAAGGATAC (((..(((....)))))) | -19.6 kcal/mol | 30.7 °C
GATCCACCAATGGATC ((((((....)))))) | -36.4 kcal/mol | 48.5 °C
GCTATGCGAAAGCCTAGC ((((.((....)).)))) | -28.8 kcal/mol | 52.4 °C
GAGGCCGCGAAAGCGCTC (((..(((....)))))) | -12.8 kcal/mol | 35 °C
GCCACGCGAAAGCCTAGC ((.(.((....)).).)) | -6.53 kcal/mol | 14.4 °C

Sequence | folding enthalpy [1] | Tm [2]
GACGACGAAAGTCATGTC ((((((....)))..))) | -15.2 kcal/mol | 40.3 °C
GAACGGGGAAACCCGTTC (((((((....))))))) | -34.2 kcal/mol | 67.9 °C
GTAGATGAAAATCTAC ((((((....)))))) | -29.2 kcal/mol | 48.6 °C
GCTTACCGAAAGGTTAGC (((.(((....))).))) | -35 kcal/mol | 52.8 °C
GACTGCGAAAGCACGGTC ((((((....)))..))) | -12.4 kcal/mol | 42.4 °C
GGCGTAGGAAACTGCGCC ((((.((....)).)))) | -48.8 kcal/mol | 62.3 °C
GCCGCGCGAAAGCGTTGC ((..(((....)))..)) | -14.6 kcal/mol | 44.1 °C
GTTCAGCGAAAGCTCAAC (((.(((....))).))) | -15.4 kcal/mol | 33.2 °C
GCGTATGGAAACATATGC ((.((((....)))).)) | -46.8 kcal/mol | 47.8 °C
GGAAGGGGAAACCCTCCC ((.((((....)))).)) | -21 kcal/mol | 41.1 °C
GATGTCGGAAACGACACC (.(((((....))))).) | -11.4 kcal/mol | 40.4 °C
GCCAGGGGAAACCCCGAC (.(.(((....))).).) | -9.47 kcal/mol | 32.6 °C
GTCGTGACGAAAGTCGAC (((..(((....)))))) | -16.6 kcal/mol | 46.3 °C
GAGAAGGAAACTTCTC ((((((....)))))) | -23.3 kcal/mol | 48.3 °C
GAGGCACCGAAAGGTCTC (((..(((....)))))) | -11.5 kcal/mol | 31.3 °C
GATCGGGCTCCGATC ((((((...)))))) | -35.8 kcal/mol | 58.3 °C
GTATCTCGAAAGAGTTAC (((.(((....))).))) | -26.6 kcal/mol | 36.4 °C
GCTTCGCGAAAGCCATGC ((.(.((....)).).)) | -9.05 kcal/mol | 34.6 °C
GCGTAAGAAATTACGC ((((((....)))))) | -40.4 kcal/mol | 55.3 °C
GCATATCGAAAGATTGC (((.(((....)))))) | -25.9 kcal/mol | 46.6 °C
GATCGGTGTACCGATC ((((((....)))))) | -36.3 kcal/mol | 65.8 °C
GGGCGTCGAAAGACCCC (((.(((....)))))) | -37.1 kcal/mol | 58.9 °C
GATACCGAAAGGTAATC ((((((....))).))) | -18.9 kcal/mol | 39 °C

Sequence | folding enthalpy [1] | Tm [2]
GTTAGGCGAAAGCCGAAC (((.(((....))).))) | -19.6 kcal/mol | 55.9 °C
GCGGTGCGAAAGCTCTGC ((.(.((....)).).)) | -20.2 kcal/mol | 54.3 °C
GATCTATAGTAGATC ((((((...)))))) | -22.4 kcal/mol | 38.6 °C
GATCCTACTAGGATC ((((((...)))))) | -36.2 kcal/mol | 53.6 °C
GATCCTCTGCAGGATC ((((((....)))))) | -37 kcal/mol | 50.7 °C
GTTGGAGGAAACTCTAAC (((.(((....))).))) | -27.1 kcal/mol | 39.9 °C
GGGTATGCGAAAGCACCC (((..(((....)))))) | -21.2 kcal/mol | 50.4 °C
GTGTACGGAAACGCACAC ((((.((....)).)))) | -38.1 kcal/mol | 49.1 °C
GTGAGTCCGAAAGGACAC (((..(((....)))))) | -13.1 kcal/mol | 49.6 °C
GATCAACTGGTTGATC ((((((....)))))) | -39.8 kcal/mol | 55.2 °C
GCGCGAGGAAACCCACGC (((.(.(....).).))) | -20.3 kcal/mol | 40 °C
GGAAAACGAAAGTTGTCC (((.(((....))).))) | -26.1 kcal/mol | 44.6 °C
GTCTTACGAAAGTAGGAC (((.(((....))).))) | -28.2 kcal/mol | 48.9 °C
GGGCCAGGAAACTGGCTC (.(((((....))))).) | -16.1 kcal/mol | 61 °C
CGCGGAAAAATCCGCG ((((((....)))))) | -38.1 kcal/mol | 58.9 °C
GTCCGGGGAAACCCAGAC (((.(((....))).))) | -29.6 kcal/mol | 42.8 °C
GCCGCGCGAAAGCGTAGC ((..(((....)))..)) | -13.8 kcal/mol | 48.9 °C
GGTGATGGAAACGTCACC (((((.(....).))))) | -49.9 kcal/mol | 53.5 °C
GCCACGCGAAAGCGAAGC ((..(((....)))..)) | -11.2 kcal/mol | 43.4 °C
GATCGTTGGTACGATC ((((((....)))))) | -38.4 kcal/mol | 55.2 °C
GGAGGCGAAAGCCAATCC ((((((....)))..))) | -10.4 kcal/mol | 33.6 °C
GATCGCGAAAGCGAATC ((((((....))).))) | -14 kcal/mol | 52.5 °C
GTAGCCGAAAGGCAATAC ((((((....)))..))) | -9.85 kcal/mol | 31.2 °C

Sequence | folding enthalpy [1] | Tm [2]
ATCAGTGAGAAATCACTGAA .................... | -14.1 kcal/mol | 46.2 °C
GACTCGGGAAACCAAGTC ((((.((....)).)))) | -25 kcal/mol | 37.6 °C
GAGCCCGAAAGGGTGCTC ((((((....)))..))) | -18.6 kcal/mol | 52.1 °C
GCCTACGGAAACACAGGC ((((..(....)..)))) | -23.3 kcal/mol | 34.6 °C
GTCTGAGGAAACTTGGAC (((..((....))..))) | -15.9 kcal/mol | 31.7 °C
GGTCTAGAAATAGACC ((((((....)))))) | -38.1 kcal/mol | 51.8 °C
GCTACGGGAAACCGCAGC (((.(((....))).))) | -41.7 kcal/mol | 49.7 °C
GGATAGGAAACTATCC ((((((....)))))) | -30.5 kcal/mol | 51.4 °C
GGTGTAGGAAACCACACC (((((.(....).))))) | -32.9 kcal/mol | 47.4 °C
GGCCTGCGAAAGCAGCC (((.(((....)))))) | -15.8 kcal/mol | 61.1 °C
GCAATGGGAAACCATTAC (.(((((....))))).) | -14.9 kcal/mol | 33.9 °C
GCGTTTGGAAACGAACGC (((((.(....).))))) | -61.3 kcal/mol | 55.7 °C
GCTATGGGAAACCACAGC (((.(((....))).))) | -23.7 kcal/mol | 38.6 °C
GCAAATGGAAACATTTGC (((((((....))))))) | -40.9 kcal/mol | 61.8 °C
GATCAATAAATTGATC ((((((....)))))) | -30.7 kcal/mol | 42.8 °C
GAATGCGAAAGCAATTTC ((((((....)))..))) | -9.54 kcal/mol | 30.6 °C
GACCTGGGAAACCAGACC (..((((....))))..) | -10.3 kcal/mol | 24.6 °C
GATCAGGATACTGATC ((((((....)))))) | -33.8 kcal/mol | 56 °C
GCCTAAGGAAACTTAGGC (((((((....))))))) | -40.1 kcal/mol | 58.3 °C
GATCCAAGCTTGGATC ((((((....)))))) | -54.6 kcal/mol | 54.8 °C
GCTCAGACGAAAGTCAGC (((..(((....)))))) | -15.5 kcal/mol | 41 °C
GTCAATGCGAAAGCAGAC (((..(((....)))))) | -16.3 kcal/mol | 39.1 °C
GATCACACGTGTGATC ((((((....)))))) | -43.5 kcal/mol | 57.7 °C
